Data taken from ChEMBL document CHEMBL3259559, “Design, synthesis and preliminary evaluation of α-sulfonyl γ-(glycinyl-amino)proline peptidomimetics as matrix metalloproteinase inhibitors” (Bioorg Med Chem, 2014).

How the values were obtained:
Histone deacetylase = test: Inhibition of HDAC in human HeLa nuclear extract using Boc-Lys (acetyl)-AMC as fluorogenic substrate after 30 mins by spectrophotometry; assay type: protein assay
[1] = target: T1, 72 kDa type IV collagenase (Homo sapiens, UniProt P08253); test: Inhibition of MMP2 (unknown origin) using succinylated gelatin as substrate preincubated for 10 mins before substrate addition measured after 30 mins by spectrophotometry
T1 sequence (P08253 whole entry): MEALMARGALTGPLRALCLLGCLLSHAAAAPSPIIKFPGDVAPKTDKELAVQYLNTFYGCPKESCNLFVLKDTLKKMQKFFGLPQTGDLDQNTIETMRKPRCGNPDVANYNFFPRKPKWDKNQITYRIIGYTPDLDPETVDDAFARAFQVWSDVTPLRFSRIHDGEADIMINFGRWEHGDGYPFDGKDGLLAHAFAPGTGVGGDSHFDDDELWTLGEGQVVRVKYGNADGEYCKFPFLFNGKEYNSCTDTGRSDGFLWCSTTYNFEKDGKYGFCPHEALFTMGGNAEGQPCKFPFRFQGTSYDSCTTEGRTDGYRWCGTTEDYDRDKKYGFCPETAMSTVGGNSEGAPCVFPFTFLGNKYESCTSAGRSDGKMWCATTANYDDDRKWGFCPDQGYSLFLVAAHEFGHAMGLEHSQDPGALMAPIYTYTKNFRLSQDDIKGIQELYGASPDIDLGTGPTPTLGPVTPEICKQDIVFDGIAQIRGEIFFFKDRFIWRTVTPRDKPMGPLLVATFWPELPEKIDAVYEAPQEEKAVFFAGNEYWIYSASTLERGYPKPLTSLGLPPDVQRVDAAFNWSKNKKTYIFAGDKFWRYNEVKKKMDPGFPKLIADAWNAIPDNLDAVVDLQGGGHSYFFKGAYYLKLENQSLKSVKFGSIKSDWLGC
How it was run: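 Purified MMP-2 (gelatinase A) and inhibitor in 50 mmol/L sodium borate pH 8.5, preincubated 10 min at 37 °C. Succinylated gelatin then added for 30 min at 37 °C, followed by 0.03% TNBS for 20 min; OD read at 450 nm. IC₅₀ as mean with SD of three experiments.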

Aminopeptidase N = target: T2, Aminopeptidase N (Sus scrofa, UniProt P15145); test: Inhibition of pig kidney microsomal APN using L-Leu-p-nitroanilide as substrate preincubated for 5 mins before substrate addition measured after 30 mins by spectrophotometry
T2 sequence (P15145 whole entry): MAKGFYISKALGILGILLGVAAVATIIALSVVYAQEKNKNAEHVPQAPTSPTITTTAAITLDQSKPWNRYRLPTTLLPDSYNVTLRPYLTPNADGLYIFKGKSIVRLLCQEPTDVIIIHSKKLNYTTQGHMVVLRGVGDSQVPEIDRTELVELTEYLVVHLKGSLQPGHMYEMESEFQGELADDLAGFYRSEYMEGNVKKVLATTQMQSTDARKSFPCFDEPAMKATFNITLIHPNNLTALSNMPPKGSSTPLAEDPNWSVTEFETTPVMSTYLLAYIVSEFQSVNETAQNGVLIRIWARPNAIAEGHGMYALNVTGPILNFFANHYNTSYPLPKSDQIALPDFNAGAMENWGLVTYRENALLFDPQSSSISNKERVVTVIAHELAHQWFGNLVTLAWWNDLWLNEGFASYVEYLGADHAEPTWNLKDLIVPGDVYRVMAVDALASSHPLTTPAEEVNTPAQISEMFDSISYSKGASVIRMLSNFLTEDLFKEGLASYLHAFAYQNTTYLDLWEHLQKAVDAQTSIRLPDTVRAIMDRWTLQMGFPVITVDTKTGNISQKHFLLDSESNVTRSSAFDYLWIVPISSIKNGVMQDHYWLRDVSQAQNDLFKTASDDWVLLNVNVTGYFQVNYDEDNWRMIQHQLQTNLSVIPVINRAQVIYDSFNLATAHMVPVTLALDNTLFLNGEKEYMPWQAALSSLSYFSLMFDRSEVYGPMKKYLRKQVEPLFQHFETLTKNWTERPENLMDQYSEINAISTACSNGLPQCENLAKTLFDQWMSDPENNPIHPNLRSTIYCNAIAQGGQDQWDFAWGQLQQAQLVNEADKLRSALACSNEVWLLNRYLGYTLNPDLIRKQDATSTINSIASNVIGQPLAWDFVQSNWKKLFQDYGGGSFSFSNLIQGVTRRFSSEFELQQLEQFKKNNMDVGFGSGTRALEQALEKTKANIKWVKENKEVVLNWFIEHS

[2] = target: T1, 72 kDa type IV collagenase; test: Inhibition of MMP2 in human SKOV3 cell suspension using succinylated gelatin as substrate preincubated for 10 mins before substrate addition measured after 30 mins by spectrophotometry; design: species or system SK-OV-3
How it was run: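 Enzyme source was SKOV-3 cells suspended in PBS, 1 × 10⁵/well, incubated with inhibitor in 50 mmol/L sodium borate pH 8.5 for 10 min at 37 °C. Succinylated gelatin added for 30 min at 37 °C, then 0.03% TNBS for 20 min; absorbance at 450 nm. IC₅₀ as mean with SD of three experiments.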

SK-OV-3 = test: Antiproliferative activity against human SKOV3 cells after 48 hrs by MTT assay; assay type: functional, cell-based; details: SK-OV-3, 48 h
How it was run: (§1)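 Cells kept in RPMI1640 with 10% FBS at 37 °C, 5% CO₂; seeded 10,000/well, grown 4 h, then exposed to graded compound concentrations for 48 h. 0.5% MTT added for 4 h, formazan dissolved in DMSO 15 min. IC₅₀ as mean with SD of triplicate experiments.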

A549 = test: Antiproliferative activity against human A549 cells after 48 hrs by MTT assay; assay type: functional, cell-based; details: A549, 48 h; how it was run: as §1
HL-60 = test: Antiproliferative activity against human HL60 cells after 48 hrs by MTT assay; assay type: functional, cell-based; details: HL-60, 48 h; how it was run: as §1

Row | SMILES | IC50 (Histone deacetylase) [µM] | IC50 [1] [µM] | IC50 (Aminopeptidase N) [µM] | IC50 [2] [µM] | IC50 (SK-OV-3) [µM] | IC50 (A549) [µM] | IC50 (HL-60) [µM]
1 | CC(C)[C@H](N)C(=O)NCC(=O)N[C@H]1C[C@@H](C(=O)NO)N(S(=O)(=O)c2ccccc2)C1.Cl | > 100 | 5.76 | > 100 |  |  |  | 
2 | CC(C)C[C@H](N)C(=O)NCC(=O)N[C@H]1C[C@@H](C(=O)NO)N(S(=O)(=O)c2ccccc2)C1.Cl | > 100 | 1.52 | 82.3 |  |  |  | 
3 | CC[C@H](C)[C@H](N)C(=O)NCC(=O)N[C@H]1C[C@@H](C(=O)NO)N(S(=O)(=O)c2ccccc2)C1.Cl | > 100 | 5.21 | > 100 |  |  |  | 
4 | Cl.N[C@@H](Cc1ccccc1)C(=O)NCC(=O)N[C@H]1C[C@@H](C(=O)NO)N(S(=O)(=O)c2ccccc2)C1 | > 100 | 2.07 | 94.5 |  |  |  | 
5 | CSCC[C@H](N)C(=O)NCC(=O)N[C@H]1C[C@@H](C(=O)NO)N(S(=O)(=O)c2ccccc2)C1.Cl | > 100 | 2.32 | > 100 |  |  |  | 
6 | Cc1ccc(S(=O)(=O)N2C[C@@H](NC(=O)CNC(=O)[C@@H](N)Cc3ccccc3)C[C@H]2C(=O)NO)cc1.Cl | > 100 | 0.98 | 88 |  |  |  | 
7 | CSCC[C@H](N)C(=O)NCC(=O)N[C@H]1C[C@@H](C(=O)NO)N(S(=O)(=O)c2ccc(C)cc2)C1.Cl | > 100 | 1.03 | > 100 |  |  |  | 
8 | COc1ccc(S(=O)(=O)N2C[C@@H](NC(=O)CNC(=O)[C@@H](N)CC(C)C)C[C@H]2C(=O)NO)cc1.Cl | > 100 | 0.52 | 83.6 | 29.7 |  |  | 
9 | CC[C@H](C)[C@H](N)C(=O)NCC(=O)N[C@H]1C[C@@H](C(=O)NO)N(S(=O)(=O)c2ccc(OC)cc2)C1.Cl | > 100 | 1.94 | 89.9 |  |  |  | 
10 | COc1ccc(S(=O)(=O)N2C[C@@H](NC(=O)CNC(=O)[C@@H](N)Cc3ccccc3)C[C@H]2C(=O)NO)cc1.Cl | > 100 | 0.72 | 93.8 | 31.5 |  |  | 
11 | COc1ccc(S(=O)(=O)N2C[C@@H](NC(=O)CNC(=O)[C@@H](N)CCSC)C[C@H]2C(=O)NO)cc1.Cl | > 100 | 0.76 | > 100 | 35.9 |  |  | 
12 | Cl.N[C@@H](Cc1ccccc1)C(=O)NCC(=O)N[C@H]1C[C@@H](C(=O)NO)N(S(=O)(=O)c2ccc(Cl)cc2)C1 | > 100 | 0.43 | 89.9 | 24.7 | 285 | > 1000 | > 1000
13 | COc1ccc(/C=C/C(=O)N2C[C@@H](NC(=O)c3cccnc3)C[C@H]2C(=O)NO)cc1OC | > 100 | 0.95 | > 100 | 43.7 | 697 | > 1000 | > 1000
14 | CC(C)C[C@H](NC(=O)[C@@H](O)[C@H](N)Cc1ccccc1)C(=O)O [UBENIMEX] |  | > 100 |  |  |  |  | 

Results, then the compound that gave them:

Row | IC50 (Histone deacetylase) [µM] | IC50 [1] [µM] | IC50 (Aminopeptidase N) [µM] | IC50 [2] [µM] | IC50 (SK-OV-3) [µM] | IC50 (A549) [µM] | IC50 (HL-60) [µM] | SMILES
15 | > 100 | 7.43 | > 100 |  |  |  |  | C[C@H](N)C(=O)NCC(=O)N[C@H]1C[C@@H](C(=O)NO)N(S(=O)(=O)c2ccccc2)C1.Cl
16 | > 100 | 4.36 | > 100 |  |  |  |  | Cc1ccc(S(=O)(=O)N2C[C@@H](NC(=O)CNC(=O)[C@H](C)N)C[C@H]2C(=O)NO)cc1.Cl
17 | > 100 | 2.95 | 96.2 |  |  |  |  | Cc1ccc(S(=O)(=O)N2C[C@@H](NC(=O)CNC(=O)[C@@H](N)C(C)C)C[C@H]2C(=O)NO)cc1.Cl
18 | > 100 | 0.87 | 75.8 | 38.3 |  |  |  | Cc1ccc(S(=O)(=O)N2C[C@@H](NC(=O)CNC(=O)[C@@H](N)CC(C)C)C[C@H]2C(=O)NO)cc1.Cl
19 | > 100 | 2.05 | 92.6 |  |  |  |  | CC[C@H](C)[C@H](N)C(=O)NCC(=O)N[C@H]1C[C@@H](C(=O)NO)N(S(=O)(=O)c2ccc(C)cc2)C1.Cl
20 | > 100 | 4.19 | > 100 |  |  |  |  | COc1ccc(S(=O)(=O)N2C[C@@H](NC(=O)CNC(=O)[C@H](C)N)C[C@H]2C(=O)NO)cc1.Cl
21 | > 100 | 2.71 | 90.8 |  |  |  |  | COc1ccc(S(=O)(=O)N2C[C@@H](NC(=O)CNC(=O)[C@@H](N)C(C)C)C[C@H]2C(=O)NO)cc1.Cl
22 | > 100 | 3.36 | > 100 |  |  |  |  | C[C@H](N)C(=O)NCC(=O)N[C@H]1C[C@@H](C(=O)NO)N(S(=O)(=O)c2ccc(Cl)cc2)C1.Cl
23 | > 100 | 1.81 | 79.6 |  |  |  |  | CC(C)[C@H](N)C(=O)NCC(=O)N[C@H]1C[C@@H](C(=O)NO)N(S(=O)(=O)c2ccc(Cl)cc2)C1.Cl
24 | > 100 | 0.27 | 72.3 | 18.4 | 196 | > 1000 | > 1000 | CC(C)C[C@H](N)C(=O)NCC(=O)N[C@H]1C[C@@H](C(=O)NO)N(S(=O)(=O)c2ccc(Cl)cc2)C1.Cl
25 | > 100 | 1.28 | 86.4 |  |  |  |  | CC[C@H](C)[C@H](N)C(=O)NCC(=O)N[C@H]1C[C@@H](C(=O)NO)N(S(=O)(=O)c2ccc(Cl)cc2)C1.Cl
26 | > 100 | 0.46 | 95.3 | 26.2 | 322 | > 1000 | > 1000 | CSCC[C@H](N)C(=O)NCC(=O)N[C@H]1C[C@@H](C(=O)NO)N(S(=O)(=O)c2ccc(Cl)cc2)C1.Cl
